Results on eleven compounds are retold here after PubChem BioAssay.

SMILES strings stand for the structures. Some of the results follow. A number with no mark means an inactive call. Active and inactive are the calls of the source.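 How the source made its calls, unless noted: active means mean inhibition across replicates above the hit cutoff set by the earlier primary screen (cut at about 15% in these data); inactive means the rest.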

In one test the target is Insulin-degrading enzyme (Homo sapiens) (UniProt P14735). In words: cellular IDE Abeta-cleavage inhibition – fluorescence polarization, HEK cells, FAbetaB substrate, confirmation (AID 435028;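 active means mean inhibition across triplicate wells above the cutoff set by the earlier primary insulin-degrading enzyme screen, cut at about 16% in these data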;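 further: 0% = DMSO wells and 100% = 60 µM reference IDE inhibitor Ii1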). The conditions noted are these: at 5.59 µM, hits give high values.
Insulin-degrading enzyme (Homo sapiens), sequence (P14735 whole entry, looked up): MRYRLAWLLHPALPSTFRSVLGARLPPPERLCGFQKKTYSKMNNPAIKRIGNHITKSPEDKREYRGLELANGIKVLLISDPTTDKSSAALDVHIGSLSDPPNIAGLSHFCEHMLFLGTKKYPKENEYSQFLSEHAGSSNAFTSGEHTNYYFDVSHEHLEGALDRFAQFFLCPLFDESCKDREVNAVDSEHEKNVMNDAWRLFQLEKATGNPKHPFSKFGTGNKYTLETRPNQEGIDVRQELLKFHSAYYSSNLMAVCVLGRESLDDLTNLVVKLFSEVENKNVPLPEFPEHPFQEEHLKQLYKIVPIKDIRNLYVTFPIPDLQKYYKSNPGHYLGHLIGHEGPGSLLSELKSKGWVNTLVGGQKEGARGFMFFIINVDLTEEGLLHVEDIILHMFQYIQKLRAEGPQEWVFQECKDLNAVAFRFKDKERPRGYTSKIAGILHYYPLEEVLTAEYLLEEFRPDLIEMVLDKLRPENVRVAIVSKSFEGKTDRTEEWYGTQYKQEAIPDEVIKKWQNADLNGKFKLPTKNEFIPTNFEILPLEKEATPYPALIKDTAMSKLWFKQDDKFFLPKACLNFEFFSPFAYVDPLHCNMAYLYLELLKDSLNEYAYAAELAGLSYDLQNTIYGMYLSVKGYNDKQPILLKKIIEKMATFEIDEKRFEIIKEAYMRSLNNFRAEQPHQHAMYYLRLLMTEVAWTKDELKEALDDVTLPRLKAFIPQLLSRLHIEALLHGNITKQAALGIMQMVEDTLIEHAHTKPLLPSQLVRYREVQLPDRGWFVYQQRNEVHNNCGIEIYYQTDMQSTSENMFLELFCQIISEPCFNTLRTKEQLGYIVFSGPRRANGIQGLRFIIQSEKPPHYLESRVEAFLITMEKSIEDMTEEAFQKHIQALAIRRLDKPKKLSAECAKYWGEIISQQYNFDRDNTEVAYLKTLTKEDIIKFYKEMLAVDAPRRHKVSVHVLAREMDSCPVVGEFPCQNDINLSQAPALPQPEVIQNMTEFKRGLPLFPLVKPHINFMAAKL
Regarding `O=C(c1cccnc1)N(c1cc2sc(=O)oc2c2ccccc12)S(=O)(=O)c1ccccc1`, the inhibition was 3.36%.

Turning to `CC(=O)N(C1=C(Cl)C(=O)c2ccccc2C1=O)c1ccc(C(=O)O)cc1`, the inhibition is 164% (active).

As to `CC1=CC(C)(C)Nc2ccc(OC(=O)CN3C(=O)C4CCCCC4C3=O)cc21` (stereo not given), the inhibition was 29.8% (active).

System in another test: not listed separately
Kind of test: HEK cell viability loss – luminescence, cytotoxicity control for IDE inhibitor project (AID 449730; in the data active means inhibition above about 22%;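 further: 0% = vehicle wells and 100% = reference cytotoxic drug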). The settings on record: HEK293 cytotoxicity, ATP luminescence; at 5.59 µM; hits give high values.
Regarding `O=C(c1cccnc1)N(c1cc2sc(=O)oc2c2ccccc12)S(=O)(=O)c1ccccc1`, the inhibition was 10.9%.

Take `CC(=O)N(C1=C(Cl)C(=O)c2ccccc2C1=O)c1ccc(C(=O)O)cc1`: the inhibition was 14.1%.

In the case of `CC1=CC(C)(C)Nc2ccc(OC(=O)CN3C(=O)C4CCCCC4C3=O)cc21` (stereo not given), the inhibition was 75% (active).

In the next test the target is Protein-arginine deiminase type-4 (Homo sapiens) (UniProt Q9UM07). Kind of test: protein arginine deiminase 4 blockade, retest – biochemical, fluorescence polarization, confirmation (AID 488796).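 Further: inhibitors block active-site labeling by the probe so polarization falls; 0% = PAD4 with probe and DMSO and 100% = probe without PAD4 enzyme.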 The settings on record: recombinant PAD4, RCA probe fluorescence polarization; at 6.36 µM; hits give high values.
Protein-arginine deiminase type-4 (Homo sapiens), sequence (Q9UM07 whole entry, looked up): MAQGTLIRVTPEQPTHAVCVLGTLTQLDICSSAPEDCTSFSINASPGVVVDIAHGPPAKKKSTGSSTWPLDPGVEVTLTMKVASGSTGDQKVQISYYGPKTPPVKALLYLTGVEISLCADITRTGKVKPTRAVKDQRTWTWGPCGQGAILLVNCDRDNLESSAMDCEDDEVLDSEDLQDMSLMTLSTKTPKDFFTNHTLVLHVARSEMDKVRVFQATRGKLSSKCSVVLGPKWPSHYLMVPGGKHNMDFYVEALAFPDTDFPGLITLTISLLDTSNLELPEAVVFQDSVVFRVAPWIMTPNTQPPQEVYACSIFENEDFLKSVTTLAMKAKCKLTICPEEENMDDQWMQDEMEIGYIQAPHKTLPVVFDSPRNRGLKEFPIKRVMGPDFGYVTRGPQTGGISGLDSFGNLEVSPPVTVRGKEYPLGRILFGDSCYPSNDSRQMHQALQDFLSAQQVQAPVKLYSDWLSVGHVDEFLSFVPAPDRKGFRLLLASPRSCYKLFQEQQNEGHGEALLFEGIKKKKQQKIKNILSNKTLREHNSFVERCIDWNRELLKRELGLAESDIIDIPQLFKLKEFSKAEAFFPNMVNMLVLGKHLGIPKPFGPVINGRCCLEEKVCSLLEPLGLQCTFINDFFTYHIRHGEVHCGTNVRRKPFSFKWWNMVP
Turning to `COC(=O)CCCC1=CC2=CC(=O)C(C)(OC(=O)c3cccs3)C(=O)C2=CN1CC1CC1` (stereo not given), the inhibition is 1.6%.

For `Cc1[nH][nH]c(=O)c1C(c1ccc(-c2ccc(Cl)cc2)o1)c1c(C)[nH][nH]c1=O`, the inhibition is 2.58%.

For the compound `COCCN1C=C2C(=O)C(C)(OC(=O)C3CCCC3)C(=O)C=C2C=C1c1ccsc1` (stereo not given), the inhibition is -1.24%.

Regarding `Oc1c(C=Nc2cccc3nsnc23)ccc2ccccc12`, the inhibition was -54.5%.

As for `COc1ccc(S(=O)(=O)N2CCOCC2)cc1NC(=O)CSc1ncnc2ccccc12`, the inhibition is 0.87%.

Consider `CCOc1c(Br)cc(/C=C2\C(=O)N(CCC#N)N=C2C)cc1OC`, for which the inhibition is -1.18%.

A further test deals with (Lyso)-N-acylphosphatidylethanolamine lipase (Mus musculus) (UniProt Q8VD66). In words: mouse ABHD4 hydrolase blockers, triplicate – biochemical, fluorescence polarization, confirmation (AID 720658;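 active means mean inhibition across replicates above the hit cutoff set in the primary screen, cut at about 30% in these data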). The conditions noted are these: purified mABHD4, FP-Rh probe fluorescence polarization; at 8.92 µM; hits give high values. The procedure, abridged: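 Test system: wild-type mouse ABHD4. Medium: HEPES-saline buffer with 0.01% Pluronic F-127. Doses: single nominal compound dose 8.92 µM, 0.89% DMSO final. Timing: pre-incubation 45 min, probe exposure 60 min, 25 °C. Technique: FP readout, ex 525 nm, em 598 nm. Control set: S159A mutant ABHD4 plus DMSO as 100%, wild-type plus DMSO 0%.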
(Lyso)-N-acylphosphatidylethanolamine lipase (Mus musculus), sequence (Q8VD66 whole entry, looked up): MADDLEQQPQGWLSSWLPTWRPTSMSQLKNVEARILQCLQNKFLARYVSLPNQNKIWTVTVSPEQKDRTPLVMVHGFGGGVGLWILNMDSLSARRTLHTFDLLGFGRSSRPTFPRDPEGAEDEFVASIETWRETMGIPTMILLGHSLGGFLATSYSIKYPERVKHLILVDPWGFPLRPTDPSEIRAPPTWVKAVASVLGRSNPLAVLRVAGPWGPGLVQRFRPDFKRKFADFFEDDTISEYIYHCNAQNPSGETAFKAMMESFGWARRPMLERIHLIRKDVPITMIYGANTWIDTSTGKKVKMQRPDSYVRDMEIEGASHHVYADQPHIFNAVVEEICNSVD
For the compound `Cc1cccc(N2CCN(c3ccc(NC(=O)/C=C\C(=O)O)cc3)CC2)c1`, the inhibition was 0.64%.

Turning to `Oc1ccc(CNc2ccccc2O)cc1`, the inhibition was 37.2% (active).

`O=C(c1cccnc1)N(c1cc2sc(=O)oc2c2ccccc12)S(=O)(=O)c1ccccc1`: the inhibition is 17.6%.
